Results gathered from unrelated publications.
Compare with care: the assays were run in different laboratories.
Target: Serine/threonine-protein kinase D1 (PRKD1, Homo sapiens, UniProt Q15139)
Sequence (Q15139 1-912, as in one of the studies): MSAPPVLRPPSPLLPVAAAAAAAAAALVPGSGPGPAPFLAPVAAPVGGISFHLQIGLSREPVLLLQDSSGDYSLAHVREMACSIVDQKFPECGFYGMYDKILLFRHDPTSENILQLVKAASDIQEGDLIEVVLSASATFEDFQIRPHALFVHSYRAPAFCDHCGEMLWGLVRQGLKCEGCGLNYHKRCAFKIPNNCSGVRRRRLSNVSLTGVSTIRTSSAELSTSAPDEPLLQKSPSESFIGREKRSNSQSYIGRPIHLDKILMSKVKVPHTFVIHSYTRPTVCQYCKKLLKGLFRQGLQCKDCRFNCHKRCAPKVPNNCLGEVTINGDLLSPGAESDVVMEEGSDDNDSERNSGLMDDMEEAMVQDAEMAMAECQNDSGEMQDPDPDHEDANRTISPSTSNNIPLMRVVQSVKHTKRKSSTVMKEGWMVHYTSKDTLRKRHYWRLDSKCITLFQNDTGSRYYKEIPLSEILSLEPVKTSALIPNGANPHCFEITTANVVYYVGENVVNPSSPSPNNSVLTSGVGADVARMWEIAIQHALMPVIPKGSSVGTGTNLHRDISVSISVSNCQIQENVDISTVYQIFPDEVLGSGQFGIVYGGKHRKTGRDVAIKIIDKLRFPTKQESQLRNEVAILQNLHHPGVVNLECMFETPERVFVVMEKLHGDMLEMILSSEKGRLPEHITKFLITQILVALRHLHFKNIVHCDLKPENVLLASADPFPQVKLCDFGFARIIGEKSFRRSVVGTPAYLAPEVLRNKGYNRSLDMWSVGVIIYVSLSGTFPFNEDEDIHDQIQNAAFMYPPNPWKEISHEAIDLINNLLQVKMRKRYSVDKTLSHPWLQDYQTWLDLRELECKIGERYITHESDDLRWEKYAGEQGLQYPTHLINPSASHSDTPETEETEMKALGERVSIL

Structure (SMILES) | assay | setting | quantity | result
Cc1nc(Cc2cccc(C(F)(F)F)c2)sc1-c1ccc(C(N)=O)nc1 | cell-free assay, competition with immobilised ligand | 1 µM | remaining binding | 93%
Cn1cnc(Br)c1C1=CN(c2ncnc3[nH]cnc23)CCS1 | enzyme activity, inhibitor, radiometric | 2 µM | inhibition | 91.4%
Nc1nc(Nc2ccccc2)sc1C(=O)c1c(F)cccc1F | enzyme activity, inhibitor | 10 µM | remaining activity | 46%
CCCCN(CCCC)C(=O)CN1C[C@H](c2cc(OC)c3c(c2)OCO3)[C@@H](C(=O)O)[C@@H]1CC(C)(C)CCC | cell-free assay, competition with immobilised ligand | 1 µM | remaining binding | 79.4%
COc1cc(/C=C/C(=O)CC(=O)/C=C/c2ccc(O)c(OC)c2)ccc1O | enzyme activity, inhibitor | 1 µM | activity vs control | 79%
CC/C(=N\NC(=O)NCc1cccc(O)c1)c1ccc(O)c(C)c1O | enzyme activity, inhibitor | 0.1 µM | inhibition | -0.2%
Cn1cncc1C1=CN(c2ncnc3[nH]cnc23)CCS1 | enzyme activity, inhibitor, radiometric | 2 µM | inhibition | 89.2%
CN(C(=O)c1ccccc1)c1cc(N(C)c2ccc3c(c2)CCc2ccc(C(=O)NCCN4CCOCC4)cc2C3=O)ccc1F | cell-free assay, competition with immobilised ligand | 1 µM | remaining binding | 86%
CCCCNc1ncc2c(-c3ccc(F)cc3)nn(C[C@H]3CC[C@H](N)CC3)c2n1 | target engagement in cells, inhibitor, chemoproteomics | 20 mM | inhibition | 25%
CCCOc1ccc(OC)c(F)c1C(=O)c1ccc(C(=O)N[C@@H]2CNC[C@H]2NC(=O)c2ccc3[nH]ncc3c2)cc1 | enzyme activity, inhibitor | 10 µM | remaining activity | 53%
CCCS(=O)(=O)Nc1ccc(F)c(C(=O)c2c[nH]c3ncc(-c4ccc(Cl)cc4)cc23)c1F | enzyme activity, inhibitor | 1 µM | inhibition | < 10%
CC(C)c1ccc(NC(=O)c2cccs2)c(-c2nc3ccccc3[nH]c2=O)c1 | enzyme activity, inhibitor | 1 µM | activity vs control | 97%
Oc1cccc(-c2nc(N3CCOCC3)c3oc4ncccc4c3n2)c1 | enzyme activity, inhibitor | 10 µM | remaining activity | 120%
O=C(NC[C@@H]1[C@H]2CN(C(=O)OCc3cc(C(F)(F)F)cc(C(F)(F)F)c3)C[C@@H]12)c1ccc2[nH]nnc2c1 | cell-free assay, competition with immobilised ligand | 1 µM | remaining binding | 100%
CCN(CC)CCNC(=O)c1c(C)[nH]c(/C=C2\C(=O)Nc3ccc(F)cc32)c1C | cell-free assay | 0.5 µM | remaining signal | 20%
COc1cc(Cl)c(C(=O)N[C@@H](CN[C@H]2CC[C@@H](N)CC2)Cc2ccc(C#N)cc2)cc1-c1ccc(CN[C@H](C)c2ccc(C)cc2)o1 | enzyme activity, inhibitor | 1 µM | remaining activity | 99%
O=C1NC(=O)c2cc(Nc3ccc(F)cc3)c(Nc3ccc(F)cc3)cc21 | cell-free assay | 0.5 µM | remaining signal | 92.2%

Structure (SMILES) | assay | setting | quantity | result
CNC(=O)c1cc(Oc2ccc(NC(=O)Nc3ccc(Cl)c(C(F)(F)F)c3)cc2)ccn1 | enzyme activity, inhibitor | 10 µM | inhibition | 13%
FC(F)(F)Oc1cccc(-c2cnc3ccc(-c4ccncc4)nn23)c1 | enzyme activity, inhibitor, radiometric | 5 µM | activity vs control | 158%
CC(C)(C)c1nc(-c2cccc(NS(=O)(=O)c3c(F)cccc3F)c2F)c(-c2ccnc(N)n2)s1 | enzyme activity, inhibitor, radiometric | 1 µM | remaining activity | 33%
CS(=O)(=O)NCC[C@H](NC(=O)c1cncc2c1cnn2-c1ccc(F)cc1)c1ccnc(S(C)(=O)=O)c1 | cell-free assay, competition with immobilised ligand | 1 µM | remaining binding | 92%
Cc1cnc(NC2CCOCC2)nc1-n1cnc(C(=O)NC(CN)c2cc(F)cc(Cl)c2)c1 (stereo not shown) | enzyme activity, inhibitor, radiometric | 1 µM | remaining activity | 0%
O=C(Nc1cnn(-c2csc(C(=O)NC3COC3)c2)c1)Nc1c(F)cccc1Cl | enzyme activity, inhibitor | 5 µM | remaining activity | 90.7%
Cn1c2ccccc2c2c3c(c4c5ccccc5n(CCC#N)c4c21)CNC3=O | cell-free assay | 0.5 µM | remaining signal | 17.3%
COc1cc2ncnc(Nc3ccc(Oc4ccccc4)c(C)c3C)c2cc1OC | enzyme activity, inhibitor | 1 µM | inhibition | -3%
O=C1Nc2ccc(Cl)cc2C1=Cc1cc(Cl)c(O)c(Cl)c1 | cell-free assay | 0.5 µM | remaining signal | 91.5%
CC(C)(O)[C@H]1CC[C@H](Nc2ccc3ncc(-c4cccc(C(F)(F)F)c4)n3n2)CC1 | enzyme activity, inhibitor | 1 µM | remaining activity | 99.5%
Cc1ccc(Nc2nccc(N(C)c3ccc4c(C)n(C)nc4c3)n2)cc1S(N)(=O)=O | enzyme activity, inhibitor | 10 µM | inhibition | 23%
O=C(Nc1ccc(Oc2ccc(F)cc2)cc1)N1CCc2ncccc2[C@H]1c1ccc(F)cc1 | cell-free assay, competition with immobilised ligand | 1 µM | remaining binding | 94%
Nc1nc(NC2CCCCC2)sc1C(=O)c1ccccc1 | enzyme activity, inhibitor | 10 µM | remaining activity | 35%
O=c1nc(-c2ccccn2)sc2ccccc12 | binding, competition with immobilised ligand | 1 µM | remaining binding | 100%
CNc1cccc2cc(C(=O)Nc3ccc(C(=O)O)cc3)c(=O)[nH]c12 | enzyme activity, inhibitor | 10 µM | inhibition | -3.9%
c1ccc(CNc2nc(N3CCOc4ccccc43)nc3c2CCCC3)cc1 | target engagement in cells, inhibitor, chemoproteomics | 20 mM | inhibition | -8.8%
Cc1nccc(COC(=O)N2C[C@@H]3[C@@H](CNC(=O)c4ccc5[nH]nnc5c4)[C@@H]3C2)n1 | cell-free assay, competition with immobilised ligand | 1 µM | remaining binding | 100%
